Experimental data from ChEMBL document CHEMBL1240350, “In vitro activity of CEM-101 against Streptococcus pneumoniae and Streptococcus pyogenes with defined macrolide resistance mechanisms” (Antimicrob Agents Chemother, 2010).
Converted amounts (≈) assume the structure as drawn.

Tests used:
Streptococcus pneumoniae [1] = assay: Antibacterial activity against Streptococcus pneumoniae harboring mef(A) gene after overnight incubation by agar dilution method; type: functional
Procedure, shortened: (§1)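 Clinical isolates collected 1998–2008, with macrolide-resistance genes confirmed by PCR. MICs by agar dilution on Mueller-Hinton agar with 5% sheep blood. Inoculum 10^4 CFU/spot, incubated overnight at 35°C in ambient air. S. pneumoniae ATCC 49619 was the quality-control strain in every run.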

Streptococcus pneumoniae [2] = assay: Antibacterial activity against quinolone-susceptible Streptococcus pneumoniae after overnight incubation by agar dilution method; type: functional
Procedure, shortened: (§2)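 Agar dilution on Mueller-Hinton agar supplemented with 5% sheep blood. Inoculum 10^4 CFU/spot, incubated overnight at 35°C in ambient air. Test strains were clinical pneumococcal isolates. S. pneumoniae ATCC 49619 was included as the quality control strain in each run. MIC range, MIC50 and MIC90 were reported for each susceptibility category.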

Streptococcus pneumoniae [3] = assay: Antibacterial activity against quinolone-resistant Streptococcus pneumoniae after overnight incubation by agar dilution method; type: functional; procedure, shortened: as §2
Streptococcus pneumoniae [4] = assay: Antibacterial activity against macrolide-resistant Streptococcus pneumoniae harboring mef(A) gene after overnight incubation by agar dilution method; type: functional
Procedure, shortened: (§3)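 Agar dilution MICs on Mueller-Hinton agar with 5% sheep blood. Inoculum 10^4 CFU/spot, incubated overnight at 35°C in ambient air. Clinical S. pneumoniae or group A streptococcal isolates; resistance genotypes (erm(B), erm(A), mef(A)/mef(E)) were assigned by PCR. S. pneumoniae ATCC 49619 served as QC strain in each run. Range, MIC50 and MIC90 reported per phenotype group.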

Streptococcus pyogenes [5] = assay: Antibacterial activity against macrolide-susceptible Streptococcus pyogenes after overnight incubation by agar dilution method; type: functional
Procedure, shortened: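 Agar dilution on Mueller-Hinton agar supplemented with 5% sheep blood, inoculum 10^4 CFU/spot, read after overnight incubation at 35°C in ambient air. Clinical isolates with defined genotypes; S. pneumoniae ATCC 49619 quality control strain included in each run. MIC50/MIC90 are MICs inhibiting 50% and 90% of isolates.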

Streptococcus pyogenes [6] = assay: Antibacterial activity against Streptococcus pyogenes harboring mef(A) gene after overnight incubation by agar dilution method; type: functional; procedure, shortened: as §1
Streptococcus pyogenes [7] = assay: Antibacterial activity against Streptococcus pyogenes harboring erm(A) gene after overnight incubation by agar dilution method; type: functional; procedure, shortened: as §1
Streptococcus pyogenes [8] = assay: Antibacterial activity against Streptococcus pyogenes harboring mutation in L4 ribosomal protein after overnight incubation by agar dilution method; type: functional; procedure, shortened: as §1
Streptococcus pyogenes [9] = assay: Antibacterial activity against macrolide-resistant Streptococcus pyogenes harboring erm(B) gene after overnight incubation by agar dilution method; type: functional; procedure, shortened: as §3
Streptococcus pyogenes [10] = assay: Antibacterial activity against macrolide-resistant Streptococcus pyogenes harboring mef(A) gene after overnight incubation by agar dilution method; type: functional; procedure, shortened: as §3
Streptococcus pneumoniae [11] = assay: Antibacterial activity against macrolide-susceptible Streptococcus pneumoniae 1077 after overnight incubation by agar dilution method; type: functional
Streptococcus pneumoniae [12] = assay: Antibacterial activity against macrolide-susceptible Streptococcus pneumoniae 1077 after 43 passages and 10 compound-free subculturing by retest method; type: functional
Streptococcus pneumoniae [13] = assay: Antibacterial activity against macrolide-resistant Streptococcus pneumoniae 1635 harboring erm(A) gene after 32 passages and 10 compound-free subculturing by retest method; type: functional
Procedure, shortened: (§4)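 Multistep selection by daily serial passage in subinhibitory drug concentrations. Medium was cation-adjusted Mueller-Hinton broth plus 5% lysed horse blood. Each day the next inoculum came from the tube 1–2 dilutions below the MIC whose turbidity matched the growth control, for up to 50 days. Clone MICs by CLSI macrodilution; identity to the parent confirmed by SmaI PFGE.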

Streptococcus pneumoniae [14] = assay: Antibacterial activity against macrolide-resistant Streptococcus pneumoniae 1635 harboring erm(A) gene after 49 passages and 10 compound-free subculturing by retest method; type: functional; procedure, shortened: as §4
Streptococcus pneumoniae [15] = assay: Antibacterial activity against macrolide-resistant Streptococcus pneumoniae 2686 harboring mutation in L4 ribosomal protein after 14 passages and 10 compound-free subculturing by retest method; type: functional
Streptococcus pneumoniae [16] = assay: Antibacterial activity against macrolide-susceptible Streptococcus pneumoniae 7127 harboring S20N mutation in L4 ribosomal protein and A105V mutation in L22 ribosomal protein after 38 passages and 10 compound-free subculturing by retest method; type: functional
Streptococcus pneumoniae [17] = assay: Antibacterial activity against macrolide-susceptible Streptococcus pneumoniae 7127 harboring S20N mutation in L4 ribosomal protein and A105V mutation in L22 ribosomal protein after 43 passages and 10 compound-free subculturing by retest method; type: functional
Streptococcus pneumoniae [18] = assay: Antibacterial activity against macrolide-resistant Streptococcus pneumoniae 1635 harboring erm(A) gene after overnight incubation by agar dilution method; type: functional
Streptococcus pneumoniae [19] = assay: Antibacterial activity against macrolide-resistant Streptococcus pneumoniae 3009 harboring mutation in 23S rRNA after overnight incubation by agar dilution method; type: functional
Streptococcus pyogenes [20] = assay: Antibacterial activity against macrolide-susceptible Streptococcus pyogenes 2132 after overnight incubation by agar dilution method
Streptococcus pyogenes [21] = assay: Antibacterial activity against macrolide-susceptible Streptococcus pyogenes 2132 after 28 passages and 10 compound-free subculturing by retest method
Streptococcus pyogenes [22] = assay: Antibacterial activity against macrolide-resistant Streptococcus pyogenes 2368 harboring erm(B) gene after 6 passages and 10 compound-free subculturing by retest method
Streptococcus pyogenes [23] = assay: Antibacterial activity against macrolide-resistant Streptococcus pyogenes 2094 harboring erm(A) gene after 5 passages and 10 compound-free subculturing by retest method
Streptococcus pyogenes [24] = assay: Antibacterial activity against macrolide-resistant Streptococcus pyogenes 2094 harboring erm(A) gene after 6 passages and 10 compound-free subculturing by retest method
Streptococcus pyogenes [25] = assay: Antibacterial activity against macrolide-resistant Streptococcus pyogenes 2094 harboring erm(A) gene after 22 passages and 10 compound-free subculturing by retest method
Streptococcus pyogenes [26] = assay: Antibacterial activity against macrolide-resistant Streptococcus pyogenes 2094 harboring erm(A) gene after 34 passages and 10 compound-free subculturing by retest method
Streptococcus pyogenes [27] = assay: Antibacterial activity against macrolide-resistant Streptococcus pyogenes 237 harboring mutation in L4 ribosomal protein after overnight incubation by agar dilution method
Streptococcus pyogenes [28] = assay: Antibacterial activity against macrolide-resistant Streptococcus pyogenes 237 harboring mutation in L4 ribosomal protein after 20 passages and 10 compound-free subculturing by retest method
Streptococcus pneumoniae [29] = assay: Antibacterial activity against Streptococcus pneumoniae harboring erm(B) and mef(A) gene after overnight incubation by agar dilution method; type: functional; procedure, shortened: as §1
Streptococcus pneumoniae [30] = assay: Antibacterial activity against macrolide-resistant Streptococcus pneumoniae 3665 harboring mef(A) gene after 14 passages and 10 compound-free subculturing by retest method; type: functional
Streptococcus pyogenes [31] = assay: Antibacterial activity against macrolide-resistant Streptococcus pyogenes 2011 harboring mef(A) gene after 50 passages following overnight incubation by agar dilution method

`CC[C@H]1OC(=O)[C@H](C)[C@@H](O[C@H]2C[C@@](C)(OC)[C@@H](O)[C@H](C)O2)[C@H](C)[C@@H](O[C@@H]2O[C@H](C)C[C@H](N(C)C)[C@H]2O)[C@](C)(O)C[C@@H](C)CN(C)[C@H](C)[C@@H](O)[C@]1(C)O` [AZITHROMYCIN] was tested, and the MIC50 (Streptococcus pneumoniae [1]) was 4 µg/mL (≈ 5.34 µM), the MIC90 (Streptococcus pneumoniae [1]) was 8 µg/mL (≈ 10.7 µM) and the MIC50 (Streptococcus pneumoniae [2]) was greater than 64 µg/mL. The MIC90 (Streptococcus pneumoniae [2]) was greater than 64 µg/mL, the MIC50 (Streptococcus pneumoniae [3]) was 0.125 µg/mL (≈ 0.167 µM) and the MIC50 (Streptococcus pneumoniae [4]) was 4 µg/mL (≈ 5.34 µM). The MIC90 (Streptococcus pneumoniae [4]) was 8 µg/mL (≈ 10.7 µM), the MIC50 (Streptococcus pyogenes [5]) was 0.125 µg/mL (≈ 0.167 µM) and the MIC90 (Streptococcus pyogenes [5]) was 0.25 µg/mL (≈ 0.334 µM). It also gave an MIC50 (Streptococcus pyogenes [6]) of 8 µg/mL (≈ 10.7 µM), an MIC90 (Streptococcus pyogenes [6]) of 8 µg/mL (≈ 10.7 µM) and an MIC50 (Streptococcus pyogenes [7]) of 16 µg/mL (≈ 21.4 µM). It also gave an MIC90 (Streptococcus pyogenes [7]) greater than 64 µg/mL, an MIC (Streptococcus pyogenes [8]) of 2 µg/mL (≈ 2.67 µM) and an MIC50 (Streptococcus pyogenes [9]) greater than 64 µg/mL. The MIC90 (Streptococcus pyogenes [9]) was greater than 64 µg/mL, the MIC50 (Streptococcus pyogenes [10]) was 8 µg/mL (≈ 10.7 µM) and the MIC90 (Streptococcus pyogenes [10]) was 8 µg/mL (≈ 10.7 µM). For the same compound, the MIC (Streptococcus pneumoniae [11]) was 0.03 µg/mL (≈ 0.0401 µM), the MIC (Streptococcus pneumoniae [12]) was 0.03 µg/mL (≈ 0.0401 µM) and the MIC (Streptococcus pneumoniae [13]) was 4 µg/mL (≈ 5.34 µM). The MIC (Streptococcus pneumoniae [14]) was greater than 64 µg/mL, the MIC (Streptococcus pneumoniae [15]) was greater than 64 µg/mL and the MIC (Streptococcus pneumoniae [16]) was 0.06 µg/mL (≈ 0.0801 µM). It also gave an MIC (Streptococcus pneumoniae [17]) of 0.03 µg/mL (≈ 0.0401 µM), an MIC (Streptococcus pneumoniae [18]) of 2 µg/mL (≈ 2.67 µM) and an MIC (Streptococcus pneumoniae [19]) greater than 64 µg/mL. The MIC (Streptococcus pyogenes [20]) was 0.06 µg/mL (≈ 0.0801 µM), the MIC (Streptococcus pyogenes [21]) was 1 µg/mL (≈ 1.34 µM) and the MIC (Streptococcus pyogenes [22]) was greater than 64 µg/mL. For the same compound, the MIC (Streptococcus pyogenes [23]) was greater than 64 µg/mL, the MIC (Streptococcus pyogenes [24]) was greater than 64 µg/mL and the MIC (Streptococcus pyogenes [25]) was greater than 64 µg/mL. It also gave an MIC (Streptococcus pyogenes [26]) of 16 µg/mL (≈ 21.4 µM), an MIC (Streptococcus pyogenes [27]) of 4 µg/mL (≈ 5.34 µM) and an MIC (Streptococcus pyogenes [28]) of 4 µg/mL (≈ 5.34 µM).

`CC[C@H]1OC(=O)[C@H](C)[C@@H](O[C@H]2C[C@@](C)(OC)[C@@H](O)[C@H](C)O2)[C@H](C)[C@@H](O[C@@H]2O[C@H](C)C[C@H](N(C)C)[C@H]2O)[C@](C)(OC)C[C@@H](C)C(=O)[C@H](C)[C@@H](O)[C@]1(C)O` [CLARITHROMYCIN] was tested, and the MIC50 (Streptococcus pneumoniae [1]) was 2 µg/mL (≈ 2.67 µM), the MIC90 (Streptococcus pneumoniae [1]) was 4 µg/mL (≈ 5.35 µM) and the MIC50 (Streptococcus pneumoniae [29]) was greater than 64 µg/mL. It also gave an MIC50 (Streptococcus pneumoniae [2]) of 16 µg/mL (≈ 21.4 µM), an MIC90 (Streptococcus pneumoniae [2]) greater than 64 µg/mL and an MIC50 (Streptococcus pneumoniae [3]) of 0.03 µg/mL (≈ 0.0401 µM). For the same compound, the MIC50 (Streptococcus pneumoniae [4]) was 2 µg/mL (≈ 2.67 µM), the MIC90 (Streptococcus pneumoniae [4]) was 4 µg/mL (≈ 5.35 µM) and the MIC50 (Streptococcus pyogenes [5]) was 0.03 µg/mL (≈ 0.0401 µM). It also gave an MIC90 (Streptococcus pyogenes [5]) of 0.06 µg/mL (≈ 0.0802 µM), an MIC50 (Streptococcus pyogenes [6]) of 4 µg/mL (≈ 5.35 µM) and an MIC90 (Streptococcus pyogenes [6]) of 8 µg/mL (≈ 10.7 µM). For the same compound, the MIC50 (Streptococcus pyogenes [7]) was 2 µg/mL (≈ 2.67 µM), the MIC90 (Streptococcus pyogenes [7]) was greater than 64 µg/mL and the MIC (Streptococcus pyogenes [8]) was 1 µg/mL (≈ 1.34 µM). The MIC50 (Streptococcus pyogenes [9]) was greater than 64 µg/mL, the MIC90 (Streptococcus pyogenes [9]) was greater than 64 µg/mL and the MIC50 (Streptococcus pyogenes [10]) was 4 µg/mL (≈ 5.35 µM). The MIC90 (Streptococcus pyogenes [10]) was 8 µg/mL (≈ 10.7 µM), the MIC (Streptococcus pneumoniae [11]) was 0.016 µg/mL (≈ 0.0214 µM) and the MIC (Streptococcus pneumoniae [12]) was 0.06 µg/mL (≈ 0.0802 µM). The MIC (Streptococcus pneumoniae [30]) was 2 µg/mL (≈ 2.67 µM), the MIC (Streptococcus pneumoniae [30]; Streptococcus pneumoniae, 3665, read-out: MIC) was 4 µg/mL (≈ 5.35 µM) and the MIC (Streptococcus pneumoniae [13]) was 1 µg/mL (≈ 1.34 µM). For the same compound, the MIC (Streptococcus pneumoniae [14]) was greater than 64 µg/mL, the MIC (Streptococcus pneumoniae [15]) was greater than 64 µg/mL and the MIC (Streptococcus pneumoniae [16]) was 0.06 µg/mL (≈ 0.0802 µM). The MIC (Streptococcus pneumoniae [17]) was 0.016 µg/mL (≈ 0.0214 µM), the MIC (Streptococcus pneumoniae [18]) was 0.5 µg/mL (≈ 0.668 µM) and the MIC (Streptococcus pneumoniae [19]) was 16 µg/mL (≈ 21.4 µM). The MIC (Streptococcus pyogenes [20]) was 0.03 µg/mL (≈ 0.0401 µM), the MIC (Streptococcus pyogenes [21]) was 0.25 µg/mL (≈ 0.334 µM) and the MIC (Streptococcus pyogenes [22]) was greater than 64 µg/mL. It also gave an MIC (Streptococcus pyogenes [23]) of 1 µg/mL (≈ 1.34 µM), an MIC (Streptococcus pyogenes [24]) greater than 64 µg/mL and an MIC (Streptococcus pyogenes [25]) of 8 µg/mL (≈ 10.7 µM). The MIC (Streptococcus pyogenes [26]) was 1 µg/mL (≈ 1.34 µM), the MIC (Streptococcus pyogenes [27]) was 0.25 µg/mL (≈ 0.334 µM) and the MIC (Streptococcus pyogenes [31]) was 8 µg/mL (≈ 10.7 µM). For the same compound, the MIC (Streptococcus pyogenes [28]) was 1 µg/mL (≈ 1.34 µM).
